Results from ChEMBL document CHEMBL1150360, “Design, synthesis, and QSAR studies of novel lysine derives as amino-peptidase N/CD13 inhibitors” (Bioorg Med Chem, 2008).

Columns and labels:
[1] = Inhibition of aminopeptidase N
How it was run: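 Porcine kidney microsomal aminopeptidase, 4 µg/mL final, preincubated 30 min at room temperature with inhibitor. Inhibitor solutions made in assay buffer and adjusted to pH 7.5. Substrate L-Leu-p-nitroanilide in 50 mM PBS, pH 7.2, at 37 °C; hydrolysis followed as absorbance change at 405 nm. IC50 determined.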

[2] = biological target: 72 kDa type IV collagenase (Homo sapiens, UniProt P08253); experiment: Inhibition of MMP2
Sequence of 72 kDa type IV collagenase (P08253 whole entry): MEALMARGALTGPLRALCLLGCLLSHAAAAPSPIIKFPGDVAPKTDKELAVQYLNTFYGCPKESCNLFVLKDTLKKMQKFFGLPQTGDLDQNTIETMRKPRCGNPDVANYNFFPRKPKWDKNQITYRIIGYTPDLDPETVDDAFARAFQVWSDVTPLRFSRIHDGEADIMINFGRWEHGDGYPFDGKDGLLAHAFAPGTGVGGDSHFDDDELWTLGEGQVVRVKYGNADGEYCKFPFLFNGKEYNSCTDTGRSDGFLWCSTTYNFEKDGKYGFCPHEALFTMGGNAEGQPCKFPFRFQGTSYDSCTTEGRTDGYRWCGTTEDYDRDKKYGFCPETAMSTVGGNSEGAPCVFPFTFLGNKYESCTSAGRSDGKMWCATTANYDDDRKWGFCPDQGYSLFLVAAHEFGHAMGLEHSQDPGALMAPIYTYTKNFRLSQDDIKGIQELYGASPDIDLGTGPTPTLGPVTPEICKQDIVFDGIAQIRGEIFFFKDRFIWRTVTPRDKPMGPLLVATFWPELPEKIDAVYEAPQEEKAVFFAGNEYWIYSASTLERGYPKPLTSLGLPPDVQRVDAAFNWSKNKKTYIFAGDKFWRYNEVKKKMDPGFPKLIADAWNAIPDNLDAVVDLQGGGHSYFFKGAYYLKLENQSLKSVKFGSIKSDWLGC
How it was run: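 Gelatinase A enzyme, synthetic substrate and inhibitor dissolved together in 50 mmol/L sodium borate, pH 8.5, and incubated 30 min at 37 °C. 0.03% TNBS then added and incubated a further 20 min. Absorbance read at 450 nm.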

Row | SMILES | IC50 [1] | pIC50 [1] | IC50 [2]
1 | O=C(NCCCC[C@H](NC(=O)c1cnccn1)C(=O)O)OCc1ccccc1 | 197 µM | 3.7 | 2.93 µM
2 | O=C(/C=C/c1ccccc1)N[C@@H](CCCCNC(=O)OCc1ccccc1)C(=O)O | 215 µM | 3.67 | 50.5 µM
3 | O=C(NCCCC[C@H](NC(=O)c1cccs1)C(=O)O)OCc1ccccc1 | 1250 µM | 2.9 | 12.7 µM
4 | O=C(NCCCC[C@H](NC(=O)c1ccc(Br)cc1)C(=O)O)OCc1ccccc1 | 188 µM | 3.73 | 13.1 µM
5 | O=C(NCCCC[C@H](NC(=O)c1ccncc1)C(=O)O)OCc1ccccc1 | 292 µM | 3.54 | 8.76 µM
6 | O=C(NCCCC[C@H](NC(=O)c1cccc([N+](=O)[O-])c1)C(=O)NO)OCc1ccccc1 | 95.8 µM | 4.02 | 11.7 µM
7 | O=C(NCCCC[C@H](NC(=O)c1cccc([N+](=O)[O-])c1)C(=O)O)OCc1ccccc1 | 111 µM | 3.96 | 7.48 µM
8 | O=C(NCCCC[C@H](NC(=O)c1ccco1)C(=O)O)OCc1ccccc1 | 1120 µM | 2.95 | 8.49 µM
9 | O=C(NCCCC[C@H](NC(=O)c1ccncc1)C(=O)NO)OCc1ccccc1 | 91.2 µM | 4.04 | 25.5 µM
10 | O=C(NCCCC[C@H](NC(=O)c1ccco1)C(=O)NO)OCc1ccccc1 | 159 µM | 3.8 | 8.08 µM
11 | O=C(NCCCC[C@H](NC(=O)c1ccc([N+](=O)[O-])cc1)C(=O)O)OCc1ccccc1 | 202 µM | 3.69 | 19.2 µM
12 | O=C(NCCCC[C@H](NC(=O)c1cccs1)C(=O)NO)OCc1ccccc1 | 159 µM | 3.8 | 12.6 µM
13 | O=C(NCCCC[C@H](NC(=O)c1ccc(Br)cc1)C(=O)NO)OCc1ccccc1 | 112 µM | 3.95 | 9.94 µM
14 | O=C(NCCCC[C@H](NC(=O)c1cccnc1)C(=O)NO)OCc1ccccc1 | 94.3 µM | 4.03 | 8 µM

Further compounds by falling IC50 [1], results first:

Row | IC50 [1] | pIC50 [1] | IC50 [2] | SMILES
15 | 570 µM | 3.24 | 3.54 µM | O=C(/C=C/c1ccccc1)N[C@@H](CCCCNC(=O)OCc1ccccc1)C(=O)NO
16 | 167 µM | 3.78 | 3.14 µM | O=C(NCCCC[C@H](NC(=O)c1cccnc1)C(=O)O)OCc1ccccc1
17 | 127 µM | 3.9 | 17.8 µM | O=C(NCCCC[C@H](NC(=O)c1ccc(Cl)cc1Cl)C(=O)O)OCc1ccccc1
18 | 108 µM | 3.97 | 32 µM | O=C(NCCCC[C@H](NC(=O)c1ccc([N+](=O)[O-])cc1)C(=O)NO)OCc1ccccc1
19 | 97 µM | 4.01 | 14.3 µM | O=C(NCCCC[C@H](NC(=O)c1cnccn1)C(=O)NO)OCc1ccccc1
20 | 15.5 µM |  | 22 µM | CC(C)C[C@H](NC(=O)[C@@H](O)[C@H](N)Cc1ccccc1)C(=O)O [UBENIMEX]
21 | 13.2 µM | 4.88 | 170 µM | O=C(NCCCC[C@H](NC(=O)c1ccc(Cl)cc1Cl)C(=O)NO)OCc1ccccc1
